HIF act – HIF pathway transcriptional activation; U2OS HRE-luciferase reporter, luminescence; normalized: DMSO 0%, desferrioxamine 100%; activation, % at 7.5 µM (by protocol); actives 0.32% (n = 300,000); AID 1910;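 active means mean activation of at least 10% of the iron chelator positive control signal, with at least half of replicates also reaching 10%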
H9c2 TAG inh – inhibitors of triacylglycerol accumulation; H9c2 cells, Nile Red lipid (TAG) fluorescence; cells loaded with 200 µM oleic acid; inhibition, % at 12.5 µM; actives 0.66% (n = 230,000);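 active means pattern-corrected inhibition of lipid staining of at least 50% with the nuclear-stain viability signal not falling by more than 50%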;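 further: 0% = DMSO wells and 100% = triacsin C control wells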
GAA850 FXN act – activators of GAA850 frataxin (FXN) promoter; HEK293 lucGAA850 FXN promoter luciferase reporter, 24 h; percent of 10 µM SAHA response; actives 0.56% (n = 360,000); activation, % at 6 µM;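 active means activation above the average of all compounds screened plus 3 SD, cutoff fixed separately per campaign, cut at about 7.5% in these data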;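 further: 0% = DMSO wells and 100% = 10 µM SAHA wells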
Rad51 HR inh – blocks human Rad51 in homologous recombination | Q06609 | hRad51 DNA strand exchange, fluorescence dequenching | inhibition, % at 10 µM | actives 0.085% (n = 200,000) | AID 1385;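 active means inhibition above 40% at the single screening dose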;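 further: 0% = DMSO control wells and 100% = blanks with heterologous ssDNA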
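Material: human Rad51–ssDNA filaments; Probe or stimulus: labelled 47-mer dsDNA for strand exchange; Doses: single 10 µM dose; Incubation: 37 °C 15-min filament assembly, 30-min compound preincubation, 15-min exchange; Technique: FRET fluorescence dequenching, excitation 485 nm, emission 520 nm; Measure: Fluorescence-based percent inhibition, control- and blank-normalised; Benchmarks: plate control and blank wells.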
ABHD5-PLIN5 inh – ABHD5-PLIN5 protein interaction inhibition; Q00G26+Q8WTS1; Split G. princeps luciferase complementation, luminescence, 4 h; inhibition, % at 4 µM; actives 0.78% (n = 360,000); AID 602281;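 active means inhibition above the mean inhibition across every tested compound plus 3 SD, cut at about 22% in these data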;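 further: 0% = DMSO only wells and the 100% control is not disclosed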
Target sequence (Q00G26 whole entry, looked up): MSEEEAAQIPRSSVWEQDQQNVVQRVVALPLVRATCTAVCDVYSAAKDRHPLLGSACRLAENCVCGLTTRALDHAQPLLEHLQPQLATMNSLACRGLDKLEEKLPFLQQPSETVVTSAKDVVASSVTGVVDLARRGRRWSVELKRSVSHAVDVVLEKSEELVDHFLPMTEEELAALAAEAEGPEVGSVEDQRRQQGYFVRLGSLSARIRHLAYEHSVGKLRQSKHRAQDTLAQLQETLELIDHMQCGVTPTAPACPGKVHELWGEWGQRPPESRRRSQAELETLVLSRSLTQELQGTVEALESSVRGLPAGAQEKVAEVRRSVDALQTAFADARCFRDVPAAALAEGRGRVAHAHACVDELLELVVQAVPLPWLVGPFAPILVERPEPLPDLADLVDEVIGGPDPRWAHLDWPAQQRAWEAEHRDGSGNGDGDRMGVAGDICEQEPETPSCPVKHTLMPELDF
Target sequence (Q8WTS1 whole entry, looked up): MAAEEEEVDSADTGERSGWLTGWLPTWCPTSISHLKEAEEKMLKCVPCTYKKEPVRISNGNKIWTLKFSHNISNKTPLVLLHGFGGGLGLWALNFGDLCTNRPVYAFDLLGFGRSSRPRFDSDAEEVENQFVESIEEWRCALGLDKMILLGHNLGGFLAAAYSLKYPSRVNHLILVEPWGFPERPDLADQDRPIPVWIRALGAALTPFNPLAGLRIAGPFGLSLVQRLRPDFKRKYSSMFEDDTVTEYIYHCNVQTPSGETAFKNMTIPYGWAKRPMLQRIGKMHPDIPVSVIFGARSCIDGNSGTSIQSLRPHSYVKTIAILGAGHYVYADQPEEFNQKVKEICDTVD
Hsp70 activator – switches on Hsp70 transcription. HeLa Hsp70 promoter luciferase reporter, luminescence; scaled: vehicle 0, proteasome-inhibitor control 100%. activation, % at 10 µM. actives 0.04% (n = 200,000). AID 1203;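 active means activation above the mean across all tested compounds plus 3 SD, cutoff set per campaign, cut at about 5.5% in these data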;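 further: 100% = MG132 at 30 µM as the positive control and 0% = DMSO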
Numbers without * were called inactive; x = no result shown. Only some compounds are listed: those with a hit (about 1.9% of all), similar ones and a draw of the others.

SMILES	HIF act	H9c2 TAG inh	GAA850 FXN act	Rad51 HR inh	ABHD5-PLIN5 inh	Hsp70 activator
CC1CN(c2nc3ccccn3c(=O)c2/C=C(\C#N)C(=O)N2CCOCC2)CC(C)O1 (stereo unspecified)	18.5*	0.8	-0.8	19.9	-11.0	x
CC(=O)NCCc1cnc[nH]1	-0.1	x	10.2*	x	-3.0	x
Nc1nc(N=Nc2ccc(O)cc2)cc(=O)[nH]1	x	5.4	1.5	x	4.7	x
COc1ccc(C(C[N+](=O)[O-])c2c(-c3ccccc3)cc3ccccn23)cc1OC (stereo unspecified)	0.4	-14.7	1.5	x	17.8	-0.1
COc1ccc(N2CCN(c3ccc(N4C(=O)CC(C)C4=O)cc3[N+](=O)[O-])CC2)cc1 (stereo unspecified)	66.0*	2.9	0.3	3.6	10.2	-0.3
O=C(CN(C(=O)CSc1nc2ccccc2o1)c1ccccc1)NC1CCCCC1	-0.1	x	0.3	6.8	0.0	-0.3
COc1ccc(OC)c(-c2nnc3n2N=C(c2ccc(OC)c(OCC4CC4)c2)CS3)c1	x	41.0	-1.6	x	23.1*	x
Cn1c(CO)nc2c3ccccc3ccc21	35.7*	-2.6	2.5	x	-1.2	x
CCOc1ccc(CCNC(=O)COC(=O)Cn2nc(C)c([N+](=O)[O-])c2C)cc1OCC	13.2*	5.2	-0.3	x	3.3	x
CCOC(=O)/C(=N\Nc1cccc(C(F)(F)F)c1)N1CCOCC1	707.6*	-5.0	0.6	-10.7	-10.4	-0.1
O=c1c2cccc3c2c(nn1CN1CCOCC1)-c1ccccc1-3	0.2	-1.2	4.3	0.7	-6.8	-0.1
CC(C)Nc1nc(Cl)nc(NNC(=O)C(C)Oc2ccccc2)n1 (stereo unspecified)	-0.6	-49.6	0.4	3.8	-3.1	-0.1
O=C(Nc1ccccc1Cl)NC1(C(=O)NCc2cccnc2)CCCCC1	-0.7	x	-1.2	x	-0.5	x
Cc1ccc(-c2csc3nc4c5ccccc5c(NCCCN5CCOCC5)nn4c(=O)c23)cc1	0.0	x	x	5.9	x	0.4
CN1CCN(Cc2cc(COCc3ccccc3)c3cccnc3c2O)CC1	221.0*	128.2	1.6	-0.9	9.8	-0.3
Cc1cc(Br)ccc1S(=O)(=O)n1ccnc1C	0.6	10.1	0.2	10.8	0.1	-0.3
COc1cccc(NC(=S)N(CCN(C)C)C(C)c2ccncc2)c1 (stereo unspecified)	2.2	6.5	4.4	8.6	0.7	x
O=S1(=O)CC(N2CCCC2)CN1Cc1cn(Cc2cccc(C(F)(F)F)c2)nn1 (stereo unspecified)	x	x	x	x	0.3	x
Cc1cccc(C)c1Nc1c(-c2ccccn2)nc2ccccn12	28.5*	16.0	-14.0	8.1	2.1	-0.3
O=C(Nc1ccccc1)c1nc[nH]c1C(=O)NCCCNC(=O)c1[nH]cnc1C(=O)Nc1ccccc1	x	41.6	0.8	x	-2.7	x
O=C(COC(=O)CNS(=O)(=O)c1c(F)cccc1F)NC(=O)NC1CCCCC1	x	-3.4	0.8	x	1.4	x
Cn1c(=O)c2c(=O)cc(NNC(=O)CC#N)[nH]c2n(C)c1=O	-0.3	x	0.8	7.0	-3.1	-0.3
Cc1cn([C@H]2C[C@H](O)[C@@H](CNCc3ccc(F)c(N4CCOCC4)c3)O2)c(=O)[nH]c1=O	x	7.1	-1.4	x	-2.3	x
COCCNc1nc(-c2ccccc2CO)c2sc(-c3ccccc3)cc2n1	x	50.5*	-2.1	x	0.4	x
COC(=O)[C@H](CCSC)NC(=O)c1cccnc1SC	633.4*	-1.9	1.0	8.3	-2.2	x
SMILES	HIF act	H9c2 TAG inh	GAA850 FXN act	Rad51 HR inh	ABHD5-PLIN5 inh	Hsp70 activator
Cc1nn(C)cc1S(=O)(=O)NCc1ccc2c(c1)OCO2	262.6*	-10.3	0.8	x	3.0	x
CCn1cnc2scc(-c3ccccc3)c2c1=O	-0.1	-7.2	1.7	-12.4	-1.8	-0.4
Cc1cccc2sc(NNC(=O)c3ccc(S(=O)(=O)N4CC(C)CC(C)C4)cc3)nc12 (stereo unspecified)	5.8	16.9	-3.5	-1.2	38.4*	-0.3
O=C(NCC1CCCO1)c1cc(-c2ccccc2F)no1 (stereo unspecified)	13.5*	x	5.3	x	-3.3	x
CC1(C)CC(NC(=O)C2CCC(=O)N(C3CC3)C2)CC(C)(C)C1 (stereo unspecified)	0.8	x	2.0	x	-4.7	x
COc1cccc(/C=N/Nc2cc(N3CCOCC3)ncn2)c1O	0.0	71.0*	-0.8	x	6.2	x
CCOCCCNC(=O)c1cc2c(-c3ccc(Cl)cc3)nn(C)c2s1	x	32.4	-2.0	-8.7	-3.3	-0.3
C/C(=N\NC(=O)c1c(Cl)cnn1C)c1cccnc1	1.1	15.8	4.4	x	-1.1	x
O=C(CCl)Nc1ccc(-c2ccccc2)cc1	-3.7	56.4*	-12.5	7.1	-1.2	0.2
CCOC(=O)c1c(C)[nH]c(C(=O)OCc2ccccc2F)c1C	10.6*	x	7.3	x	-9.5	x
COc1ccc(C(=O)Nc2ccc(N3CCOCC3)cc2)cc1S(=O)(=O)NC1CCCC1	-2.6	-7.4	0.1	20.4	2.5	0.1
COc1ccc(NS(=O)(=O)c2ccc(N3CCOCC3)c(NC(=O)C(C)C)c2)cc1	-0.7	-6.8	-0.7	1.1	-3.0	-0.1
N#CC(c1ccccc1O)N1N=C(c2ccccc2)CC1c1ccccc1 (stereo unspecified)	3.0	11.3	8.2*	13.7	2.1	x
C#CCNC(=O)C1=C[C@H](c2ccc(C(F)(F)F)cc2)C[C@H](OCc2ccc(CO)cc2)O1	0.1	-154.3	1.1	4.2	2.8	-0.2
COc1ccccc1C(=O)NCCC(=O)N1CC=C(c2ccccc2)CC1	-0.4	0.6	0.5	x	23.8*	x
CN(C)CCCn1c2c3ccccc3ccc2c2oc(=O)c3ccccc3c21	x	77.8*	4.1	x	-29.4	x
O=C1CN(C(=O)Cn2ncc(Cl)c(Cl)c2=O)c2ccccc2N1	-5.3	69.3*	1.9	5.4	-1.9	-0.3
Cc1ccc(-c2nc3ccc(C)cn3c2Cc2ccsc2)cc1	x	x	x	x	3.8	x
COc1cccc(NC(=O)c2oc3ccccc3c2NC(C)=O)c1	1.1	x	4.3	112.3*	2.8	0.0
CCn1c(CNC(=O)c2ccccc2Br)nnc1SCC(=O)Nc1nncs1	0.0	x	2.0	x	9.8	x
O/N=C\c1ccc(-c2ccccc2)o1	2.3	x	4.4	5.2	-5.0	-0.3
CCC(=O)N1CCN(c2nc3ccc(Br)cc3s2)CC1	11.8*	x	5.3	x	-0.4	x
Oc1c(C(c2ccccn2)N2CCCCC2)cc(Cl)c2cccnc12 (stereo unspecified)	-0.2	86.7*	-1.1	-2.8	0.2	-0.1
C[C@@H]([C@H](O)c1ccccc1)N(C)C(=S)Nc1ccccc1	-4.0	x	2.8	x	-3.4	x

Screens (PubChem)
